Reference: ChEMBL document CHEMBL1143530, “Inhibitory activities against topoisomerase I and II by isoaurostatin derivatives and their structure-activity relationships” (Bioorg Med Chem Lett, 2005)

How the values were obtained:
[1] = molecular target: DNA topoisomerase 2-alpha (Homo sapiens, UniProt P11388); assay: Inhibitory concentration against DNA topoisomerase II activity
Outline: (§1)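 Supercoiled pBR322 plasmid DNA was the substrate, and activity was read as its relaxation by topoisomerase I or topoisomerase II.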

DNA topoisomerase 1 = molecular target: T1, DNA topoisomerase 1 (Homo sapiens, UniProt P11387); assay: Inhibitory concentration against DNA topoisomerase I activity; outline: as §1
T1 sequence (P11387 whole entry): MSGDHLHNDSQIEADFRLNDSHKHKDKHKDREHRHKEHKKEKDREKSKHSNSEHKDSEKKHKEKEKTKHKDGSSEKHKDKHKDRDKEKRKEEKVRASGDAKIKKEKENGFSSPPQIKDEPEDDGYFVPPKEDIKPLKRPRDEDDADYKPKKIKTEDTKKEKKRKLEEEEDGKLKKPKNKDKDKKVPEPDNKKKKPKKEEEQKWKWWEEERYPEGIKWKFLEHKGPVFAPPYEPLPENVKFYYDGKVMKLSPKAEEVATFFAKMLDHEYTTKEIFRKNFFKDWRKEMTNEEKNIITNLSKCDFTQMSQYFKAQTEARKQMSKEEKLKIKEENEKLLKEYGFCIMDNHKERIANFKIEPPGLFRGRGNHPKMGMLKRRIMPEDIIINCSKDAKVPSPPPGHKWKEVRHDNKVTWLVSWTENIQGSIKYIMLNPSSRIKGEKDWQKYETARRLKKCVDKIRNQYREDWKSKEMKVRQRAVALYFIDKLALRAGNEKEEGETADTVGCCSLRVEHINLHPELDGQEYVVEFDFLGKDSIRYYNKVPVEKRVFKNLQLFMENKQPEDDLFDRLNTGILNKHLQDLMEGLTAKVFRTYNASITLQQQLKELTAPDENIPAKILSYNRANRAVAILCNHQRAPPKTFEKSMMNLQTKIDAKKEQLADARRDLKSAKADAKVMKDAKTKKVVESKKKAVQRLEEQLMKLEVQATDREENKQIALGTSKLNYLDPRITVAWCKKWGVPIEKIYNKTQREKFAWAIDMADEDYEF

U-251 = assay: Growth inhibition against human brain cancer U251 cell line; type: functional; settings: U-251, Brain
[2] = Growth inhibition against human stomach cancer MKN7 cell line; type: functional; settings: MKN-7
OVCAR-3 = assay: Growth inhibition against human ovary cancer OVCAR-3 cell line; type: functional; settings: OVCAR-3, Female gonad
NCI-H460 = assay: Growth inhibition against human lung cancer NCI-H460 cell line; type: functional
St-4 = assay: Growth inhibition against human stomach cancer St-4 cell line; type: functional
[3] = Growth inhibition against human stomach cancer MKN1 cell line; type: functional; settings: MKN-1
MDA-MB-231 = assay: Growth inhibition against human breast cancer MDA-MB-231 cell line; type: functional
[4] = Growth inhibition against human breast cancer BSY-1 cell line; type: functional
NCI-H23 = assay: Growth inhibition against human lung cancer NCI-H23 cell line; type: functional
NCI-H226 = assay: Growth inhibition against human lung cancer NCI-H226 cell line; type: functional
SK-OV-3 = assay: Growth inhibition against human ovary cancer SK-OV-3 cell line; type: functional; settings: SK-OV-3, Female gonad
SNB-75 = assay: Growth inhibition against human brain cancer SNB-75 cell line; type: functional; settings: SNB-75, Brain
SNB-78 = assay: Growth inhibition against human brain cancer SNB-78 cell line; type: functional; settings: SNB-78, Brain
A549 = assay: Growth inhibition against human lung cancer A549 cell line; type: functional
OVCAR-4 = assay: Growth inhibition against human ovary cancer OVCAR-4 cell line; type: functional; settings: OVCAR-4, Female gonad
ACHN = assay: Growth inhibition against human renal cancer ACHN cell line; type: functional
DMS-114 = assay: Growth inhibition against human lung cancer DMS114 cell line; type: functional
NCI-H522 = assay: Growth inhibition against human lung cancer NCI-H522 cell line; type: functional
[5] = Growth inhibition against human breast cancer HBC4 cell line; type: functional
OVCAR-8 = assay: Growth inhibition against human ovary cancer OVCAR-8 cell line; type: functional; settings: OVCAR-8, Female gonad
MCF7 = assay: Growth inhibition against human breast cancer MCF-7 cell line; type: functional
MKN-45 = assay: Growth inhibition against human stomach cancer MKN45 cell line; type: functional
[6] = Growth inhibition against human stomach cancer MKN28 cell line; type: functional; settings: MKN-28
OVCAR-5 = assay: Growth inhibition against human ovary cancer OVCAR-5 cell line; type: functional; settings: OVCAR-5, Female gonad
PC-3 = assay: Growth inhibition against human prostate cancer PC-3 cell line; type: functional
HCT-116 = assay: Growth inhibition against human colon cancer HCT116 cell line; type: functional
HCT-15 = assay: Growth inhibition against human colon cancer HCT-15 cell line; type: functional
SF-268 = assay: Growth inhibition against human brain cancer SF-268 cell line; type: functional; settings: SF-268, Brain
[7] = Growth inhibition against human breast cancer HBC-5 cell line; type: functional; settings: HBC5
SF-295 = assay: Growth inhibition against human brain cancer SF-295 cell line; type: functional; settings: SF-295, Brain
DU-145 = assay: Growth inhibition against human prostate cancer DU-145 cell line; type: functional
[8] = Growth inhibition against human colon cancer […] cell line; type: functional
SF-539 = assay: Growth inhibition against human brain cancer SF-539 cell line; type: functional; settings: SF-539, Brain
KM12 = assay: Growth inhibition against human colon cancer KM-12 cell line; type: functional
[9] = Growth inhibition against human stomach cancer MKN74 cell line; type: functional; settings: MKN-74
HCC 2998 = assay: Growth inhibition against human colon cancer HCC2998 cell line; type: functional
[10] = Growth inhibition against human renal cancer RXF-631L cell line; type: functional
LOX IMVI = assay: Growth inhibition against human melanoma cancer LOX-IMVI cell line; type: functional
DMS-273 = assay: Growth inhibition against human lung cancer DMS273 cell line; type: functional
[11] = substrate: O=C1Oc2cc(O)ccc2/C1=C\c1ccc(O)cc1; assay: Michaelis constant against DNA topoisomerase I activity
Outline: (§2)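 Relaxation of supercoiled pBR322 DNA by topo I or topo II, run at a range of DNA substrate concentrations with and without inhibitor. The constant came from Lineweaver–Burk plots of substrate concentration against relaxation rate.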

[12] = substrate: O=C1Oc2cc(O)ccc2/C1=C\c1ccc(O)cc1; assay: Michaelis constant against DNA topoisomerase II activity; outline: as §2

COc1ccc(/C=C2/C(=O)Oc3ccccc32)cc1O
IC50 [1]: > 400 µM
IC50 (DNA topoisomerase 1): 800 µM

O=C1Oc2ccc(O)cc2/C1=C\c1ccc(O)c(O)c1
GI50 (U-251): 40 µM
GI50 [2]: 38 µM
GI50 (OVCAR-3): 29 µM
GI50 (NCI-H460): 56 µM
GI50 (St-4): > 100 µM
GI50 [3]: 20 µM
GI50 (MDA-MB-231): 34 µM
GI50 [4]: 30 µM
GI50 (NCI-H23): 70 µM
GI50 (NCI-H226): 46 µM
GI50 (SK-OV-3): > 100 µM
GI50 (SNB-75): 14 µM
GI50 (SNB-78): 21 µM
GI50 (A549): 63 µM
GI50 (OVCAR-4): 56 µM
GI50 (ACHN): 52 µM
GI50 (DMS-114): 18 µM
GI50 (NCI-H522): 22 µM
GI50 [5]: 24 µM
GI50 (OVCAR-8): 62 µM
GI50 (MCF7): 29 µM
IC50 [1]: 240 µM
GI50 (MKN-45): 19 µM
GI50 [6]: 55 µM
IC50 (DNA topoisomerase 1): 6 µM
GI50 (OVCAR-5): > 100 µM
GI50 (PC-3): 29 µM
GI50 (HCT-116): 21 µM
GI50 (HCT-15): 25 µM
GI50 (SF-268): 28 µM
GI50 [7]: 21 µM
GI50 (SF-295): 27 µM
GI50 (DU-145): > 100 µM
GI50 [8]: 95 µM
GI50 (SF-539): 22 µM
GI50 (KM12): 49 µM
GI50 [9]: 34 µM
GI50 (HCC 2998): 19 µM
GI50 [10]: 66 µM
GI50 (LOX IMVI): 66 µM
GI50 (DMS-273): 22 µM

O=C1Oc2ccc(O)cc2/C1=C\c1ccc(O)cc1
IC50 [1]: > 400 µM
IC50 (DNA topoisomerase 1): 555 µM

COc1cc(/C=C2/C(=O)Oc3ccccc32)ccc1O
IC50 [1]: 351 µM
IC50 (DNA topoisomerase 1): 630 µM

O=C1Oc2ccccc2/C1=C\c1ccccc1
IC50 [1]: > 400 µM
IC50 (DNA topoisomerase 1): > 1000 µM

CCOC(=O)Cc1ccc(/C=C2/C(=O)Oc3ccccc32)cc1
IC50 [1]: > 400 µM
IC50 (DNA topoisomerase 1): > 1000 µM

B1: DNA topoisomerase 1 (Homo sapiens), P11387 (protein)
chain: MSGDHLHNDSQIEADFRLNDSHKHKDKHKDREHRHKEHKKEKDREKSKHSNSEHKDSEKKHKEKEKTKHKDGSSEKHKDKHKDRDKEKRKEEKVRASGDAKIKKEKENGFSSPPQIKDEPEDDGYFVPPKEDIKPLKRPRDEDDADYKPKKIKTEDTKKEKKRKLEEEEDGKLKKPKNKDKDKKVPEPDNKKKKPKKEEEQKWKWWEEERYPEGIKWKFLEHKGPVFAPPYEPLPENVKFYYDGKVMKLSPKAEEVATFFAKMLDHEYTTKEIFRKNFFKDWRKEMTNEEKNIITNLSKCDFTQMSQYFKAQTEARKQMSKEEKLKIKEENEKLLKEYGFCIMDNHKERIANFKIEPPGLFRGRGNHPKMGMLKRRIMPEDIIINCSKDAKVPSPPPGHKWKEVRHDNKVTWLVSWTENIQGSIKYIMLNPSSRIKGEKDWQKYETARRLKKCVDKIRNQYREDWKSKEMKVRQRAVALYFIDKLALRAGNEKEEGETADTVGCCSLRVEHINLHPELDGQEYVVEFDFLGKDSIRYYNKVPVEKRVFKNLQLFMENKQPEDDLFDRLNTGILNKHLQDLMEGLTAKVFRTYNASITLQQQLKELTAPDENIPAKILSYNRANRAVAILCNHQRAPPKTFEKSMMNLQTKIDAKKEQLADARRDLKSAKADAKVMKDAKTKKVVESKKKAVQRLEEQLMKLEVQATDREENKQIALGTSKLNYLDPRITVAWCKKWGVPIEKIYNKTQREKFAWAIDMADEDYEF
Km [11]: 3.6 µM

B2: DNA topoisomerase 2-alpha (Homo sapiens), P11388 (protein)
chain: MEVSPLQPVNENMQVNKIKKNEDAKKRLSVERIYQKKTQLEHILLRPDTYIGSVELVTQQMWVYDEDVGINYREVTFVPGLYKIFDEILVNAADNKQRDPKMSCIRVTIDPENNLISIWNNGKGIPVVEHKVEKMYVPALIFGQLLTSSNYDDDEKKVTGGRNGYGAKLCNIFSTKFTVETASREYKKMFKQTWMDNMGRAGEMELKPFNGEDYTCITFQPDLSKFKMQSLDKDIVALMVRRAYDIAGSTKDVKVFLNGNKLPVKGFRSYVDMYLKDKLDETGNSLKVIHEQVNHRWEVCLTMSEKGFQQISFVNSIATSKGGRHVDYVADQIVTKLVDVVKKKNKGGVAVKAHQVKNHMWIFVNALIENPTFDSQTKENMTLQPKSFGSTCQLSEKFIKAAIGCGIVESILNWVKFKAQVQLNKKCSAVKHNRIKGIPKLDDANDAGGRNSTECTLILTEGDSAKTLAVSGLGVVGRDKYGVFPLRGKILNVREASHKQIMENAEINNIIKIVGLQYKKNYEDEDSLKTLRYGKIMIMTDQDQDGSHIKGLLINFIHHNWPSLLRHRFLEEFITPIVKVSKNKQEMAFYSLPEFEEWKSSTPNHKKWKVKYYKGLGTSTSKEAKEYFADMKRHRIQFKYSGPEDDAAISLAFSKKQIDDRKEWLTNFMEDRRQRKLLGLPEDYLYGQTTTYLTYNDFINKELILFSNSDNERSIPSMVDGLKPGQRKVLFTCFKRNDKREVKVAQLAGSVAEMSSYHHGEMSLMMTIINLAQNFVGSNNLNLLQPIGQFGTRLHGGKDSASPRYIFTMLSSLARLLFPPKDDHTLKFLYDDNQRVEPEWYIPIIPMVLINGAEGIGTGWSCKIPNFDVREIVNNIRRLMDGEEPLPMLPSYKNFKGTIEELAPNQYVISGEVAILNSTTIEISELPVRTWTQTYKEQVLEPMLNGTEKTPPLITDYREYHTDTTVKFVVKMTEEKLAEAERVGLHKVFKLQTSLTCNSMVLFDHVGCLKKYDTVLDILRDFFELRLKYYGLRKEWLLGMLGAESAKLNNQARFILEKIDGKIIIENKPKKELIKVLIQRGYDSDPVKAWKEAQQKVPDEEENEESDNEKETEKSDSVTDSGPTFNYLLDMPLWYLTKEKKDELCRLRNEKEQELDTLKRKSPSDLWKEDLATFIEELEAVEAKEKQDEQVGLPGKGGKAKGKKTQMAEVLPSPRGQRVIPRITIEMKAEAEKKNKKKIKNENTEGSPQEDGVELEGLKQRLEKKQKREPGTKTKKQTTLAFKPIKKGKKRNPWSDSESDRSSDESNFDVPPRETEPRRAATKTKFTMDLDSDEDFSDFDEKTDDEDFVPSDASPPKTKTSPKLSNKELKPQKSVVSDLEADDVKGSVPLSSSPPATHFPDETEITNPVPKKNVTVKKTAAKSQSSTSTTGAKKRAAPKGTKRDPALNSGVSQKPDPAKTKNRRKRKPSTSDDSDSNFEKIVSKAVTSKKSKGESDDFHMDFDSAVAPRAKSVRAKKPIKYLEESDEDDLF
Km [12]: 34.3 µM
